We go through 97 compounds from ChEMBL document CHEMBL4513216, “Probing the Open Global Health Chemical Diversity Library for Multistage-Active Starting Points for Next-Generation Antimalarials” (ACS Infect Dis, 2020).

A short description of this data set: Toxicity liver stage against HepG2, at 10uM. Format: cell-based. Details: test concentration 10 uM, cell line HepG2-A16-CD81EGFP. The note with it: human, HepG2-A16-CD81EGFP cells; read-out: INHIBITION
The essentials:
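Uninfected HepG2-A16-CD81EGFP cells, 3 × 10^3 per well, 1536-well, plated on prespotted compound at 10 μM final, parasite-free screening media added to match infected plates; puromycin 10 μM positive, DMSO 0.5% negative; run in parallel with 48 h PbLuc assay at 37 °C, 5% CO2; viability by CellTiter-Glo luminescence, normalized to controls.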
As for `COc1ccc(CCCN(C)C(=O)c2cc(C(C)=O)c[nH]2)cc1OC`, the cytotoxicity at 10 µM stood at 2.24%.
For `COCCn1c(-c2cccc(OC)c2)cnc1NC(=O)NCCC(C)C`, the cytotoxicity at 10 µM came out at 12.9%.
For the compound `CC(=O)OC1CN(c2nc3c(C)cccc3s2)C1`, the cytotoxicity at 10 µM was -5.14%.
As for `COCCN(C)C(=O)c1nc2c(s1)CCCN2c1ncccn1`, the cytotoxicity at 10 µM is -131%.
As to `CCS(=O)(=O)N1CC[C@@H]2[C@H](COCC3CC3)CN(C)C(=O)[C@@H]2CC1`, the cytotoxicity at 10 µM is -4.79%.
With `CS(=O)(=O)N1CCc2sc(C(=O)NCCc3ccccn3)cc21`, the cytotoxicity at 10 µM is -0.464%.
Regarding `COCCC(=O)N1CCC2(CN(Cc3ccc(OC)c(F)c3)C2)C1`, the cytotoxicity at 10 µM is -10.4%.
With `O=C(Cc1ccsc1)NCC1OCCc2cn(CC3CC3)nc21` (configuration not stated), the cytotoxicity at 10 µM was 9.77%.
`CCn1nccc1CNc1nc(N)nc2c1nc(C)n2C`: the cytotoxicity at 10 µM was -8.13%.
`Cc1nc(NCCc2ccccc2)cc(C(=O)N2CCCCC2)n1`: the cytotoxicity at 10 µM was -6.27%.
For `Cc1nc(=O)c2ccccc2n1C1=CCN(CC(=O)N2CCCC2)CC1`, the cytotoxicity at 10 µM was -7.45%.
For the compound `Oc1cc(-c2ccccn2)nc(C2CCN(Cc3ccncc3)CC2)n1`, the cytotoxicity at 10 µM was -7.56%.
Take `Cn1cc(CNC(=O)Nc2ccc(S(=O)(=O)C(F)F)cc2)cn1`: the cytotoxicity at 10 µM is -5.09%.
As for `CN(CCCOc1ccccc1)S(=O)(=O)N1CCOCC1`, the cytotoxicity at 10 µM amounted to 4.38%.
Regarding `CC(C)C(C#N)N1CCN(C(=O)c2cc(-c3ccccn3)no2)CC1` (configuration not stated), the cytotoxicity at 10 µM was -1.54%.
Regarding `CC(SCCC(=O)NC(N)=O)c1c(F)cccc1F` (configuration not stated), the cytotoxicity at 10 µM turned out to be 6.93%.
For `COc1ccc(CNC(=O)N2CCc3sccc3C2)cc1O` the value was 7.57%; for `CC(C)(C)CC(NC(=O)N1CCS(=O)(=O)CC1)C(F)(F)F` (configuration not stated), 0.106%; for `COC(=O)c1cccc(S(=O)(=O)Nc2ccc(Cl)c(C(N)=O)c2)c1`, 7.31%.
Take `O=C(NCCOc1ccc(F)cc1)C1CCCN(C(=O)C2CC2)C1` (configuration not stated): the cytotoxicity at 10 µM stood at 0.856%.
Regarding `CC(c1nc(C2CC2)no1)N1CCN(CCc2ccncc2)CC1` (configuration not stated), the cytotoxicity at 10 µM is -5.65%.
Turning to `CCOc1ccc(Cl)cc1CCNC(=O)Cn1ccccc1=O`, the cytotoxicity at 10 µM was 8%.
As to `COc1cccc(CCC(=O)Nc2ccn(C)n2)c1OC`, the cytotoxicity at 10 µM was -2.14%.
Take `CC(C(=O)Nc1ccc(C#N)cc1)N1CCc2ccccc21` (configuration not stated): the cytotoxicity at 10 µM was -1.5%.
Under `COc1cc(CNC(=O)Nc2nnc(C(C)C)s2)ccc1O` stands -2.22%; under `Cc1cc(S(=O)(=O)N2CC[C@@H](O)C2)c(Cl)cc1F`, -8.59%.
Under `Cc1cccc(C(=O)NCC2CCS(=O)(=O)C2)n1` (configuration not stated) stands -6.21%; under `CN(C)C(=O)CS(=O)(=O)Cc1ccn(-c2cccc(F)c2)n1`, 3.03%; under `CC(C)c1nc(C2CCCN(C(=O)CS(=O)(=O)C(C)C)C2)no1` (configuration not stated), 8.75%.
On to `Cc1nc(NC(=O)C(C)N2CCN(c3ncccn3)CC2)sc1C` (configuration not stated), for which the cytotoxicity at 10 µM amounted to 4.79%.
`CCNC(=O)NCc1ccccc1NS(=O)(=O)c1ccccc1`: the cytotoxicity at 10 µM was 8.27%.
Under `CN(Cc1ccncc1)Cc1nccn1Cc1ccccc1` stands 12.5%.
`COCCCN1CCC(NC2CSCCc3ccccc32)CC1` (configuration not stated): the cytotoxicity at 10 µM was -3.32%.
With `CCN(CC(F)(F)F)C(=O)C1CCCN(Cc2ccccn2)C1` (configuration not stated), the cytotoxicity at 10 µM is -2.3%.
For `CN1CC(C(=O)NC(C)(C)CNC(=O)OC(C)(C)C)CC1=O` (configuration not stated), the cytotoxicity at 10 µM was -3.88%.
For `O=C(NC1CC1)C1CCCN1c1ncnc2ccsc12` (configuration not stated) the value was -5.2%; for `O=C(CCNS(=O)(=O)c1cccnc1)N1CCOC(c2ccccc2)C1` (configuration not stated), 5.11%.
As to `O=C(NCCNc1ccc(Br)cn1)c1ccc(O)cc1`, the cytotoxicity at 10 µM stood at 0.612%.
For the compound `CC(=O)NC(c1cc(F)ccc1F)C1CC1` (configuration not stated), the cytotoxicity at 10 µM is -1.99%.
As for `Cn1ccnc1-c1noc(NCc2ccccc2)n1`, the cytotoxicity at 10 µM is -3.49%.
For `CN(CC(O)C1CC1)C(=O)c1ccc(-c2nc(C3CC3)n[nH]2)cc1` (configuration not stated), the cytotoxicity at 10 µM was -5.09%.
As for `Cc1cc(CS(=O)(=O)N(C)C(C)c2ccc(Cl)cc2)on1` (configuration not stated), the cytotoxicity at 10 µM came to 9.72%.
Take `CCc1noc(CS(=O)(=O)c2cccc(OC)c2)n1`: the cytotoxicity at 10 µM came to 6.7%.
As for `CN(C)c1ccc(NC(=O)N2CCCCC2c2ncc[nH]2)cn1` (configuration not stated), the cytotoxicity at 10 µM was -1.78%.
For `O=C(CCc1ccco1)Nc1ncn(CC(=O)N2CCCCCC2)n1` the value was -2.29%; for `c1csc(-c2noc(CC3CCCO3)n2)c1` (configuration not stated), -3.37%; for `CC(C(=O)NC(N)=O)N1CCN(c2ccc(C#N)cc2F)CC1` (configuration not stated), -4.4%.
With `CCCS(=O)(=O)CC(=O)Nc1cc(CC(C)(C)C)n[nH]1`, the cytotoxicity at 10 µM was 2.43%.
Turning to `COc1cccc(CN(C)C(=O)CSc2ccc3c(c2)OCCO3)c1`, the cytotoxicity at 10 µM is -7.97%.
Turning to `Cc1ccc(OCC(=O)NCc2ccccc2F)nc1`, the cytotoxicity at 10 µM was -12%.
`CC[C@H](C)Nc1nccc(-c2cnc3sccn3c2=O)n1`: the cytotoxicity at 10 µM is -8.72%.
As for `Cc1noc(C)c1S(=O)(=O)N1C[C@@H](C(=O)O)[C@H](c2ccccn2)C1`, the cytotoxicity at 10 µM is -6.71%.
For `O=C(Nc1nc(-c2ccccc2)ns1)N1CCC(F)CC1`, the cytotoxicity at 10 µM was -137%.
Consider `Cc1ccc2c(c1)CN(CC(=O)NCCc1ccc(F)cc1)CC(C)O2` (configuration not stated), for which the cytotoxicity at 10 µM was found to be 1.54%.
For `Cc1ccc2c(c1)c(CNC(=O)C1CCN(C(=O)C3CC3)CC1)nn2C` the value was -0.687%.
For the compound `CCn1nc(C)c(C(C)Nc2cc(C3CCNCC3)nc(C)n2)c1C` (configuration not stated), the cytotoxicity at 10 µM was found to be 2.38%.
Under `Cc1ccc(C(=O)N2CCC3(CCC(=O)N(CCCO)C3)CC2)c(O)c1` stands 7.4%; under `COCCCN1CC2(CCN(C(=O)Cc3csc(C)n3)CC2)CC1=O`, 5.06%; under `COCCN(Cc1ccsc1)C(=O)c1c(C)cc(C)[nH]c1=O`, -2.42%.
With `COc1ccnc(CNc2cc(C3CC3)ncn2)c1`, the cytotoxicity at 10 µM is -7.64%.
In the case of `CN(C)C(=O)N1CCCn2nc(CNC(=O)CCc3ccsc3)cc2C1`, the cytotoxicity at 10 µM is -1.77%.
Under `O=C(N1CCOCC1)N1CC[C@@](O)(c2ccccc2)[C@H]2CCCC[C@@H]21` stands -1.11%.
On to `CC[C@@]1(O)CCN(C(=O)c2ccc(-c3ccco3)cc2)C[C@H]1O`, for which the cytotoxicity at 10 µM is 3.75%.
In the case of `CN(CCN1CCCCCC1)C(=O)c1c(O)cccc1O`, the cytotoxicity at 10 µM was -7.08%.
For `CN(C)[C@H]1CCCCN(Cc2ccccc2Cn2cccn2)C1`, the cytotoxicity at 10 µM is -130%.
For the compound `COc1cc(N(C)Cc2cc(C(C)(C)C)n[nH]2)ncn1`, the cytotoxicity at 10 µM was -11.1%.
As to `C[C@@H]1CN(Cc2cc(C(F)(F)F)ccc2F)CC[C@@]1(O)C1CC1`, the cytotoxicity at 10 µM was found to be 6%.
Take `COc1ccc(Cl)cc1S(=O)(=O)N(C)CC(=O)Nc1ccon1`: the cytotoxicity at 10 µM is -3.75%.
On to `Cc1nc2c(c(N3CCN(Cc4ccco4)CC3)n1)CCNCC2`, for which the cytotoxicity at 10 µM was -4.27%.
For `CC(=O)N[C@H]1CN(CC(=O)NCc2ccccc2C)C[C@@H]1C(C)C` the value was 1.69%.
Take `Cc1cc(C(=O)N2CCCC(C)C2)ccc1NCC(=O)N1CCOCC1` (configuration not stated): the cytotoxicity at 10 µM was -0.153%.
Regarding `CCCc1nnc(NC(=O)NC(C)Cn2cccn2)s1` (configuration not stated), the cytotoxicity at 10 µM was -4.05%.
Under `COC(=O)c1ccc(N2CCN(CC(=O)NC(N)=O)C(C)C2)cc1` (configuration not stated) stands -4.54%.
For `O=C(O)c1cc(NS(=O)(=O)c2ccc(Br)s2)c(F)cc1F` the value was -7.1%.
Turning to `Cc1ccc(CNC(=O)CN2CCOC(Cn3cccn3)C2)s1` (configuration not stated), the cytotoxicity at 10 µM was -24.1%.
With `Cc1cnn(CC(=O)NCC2CCN(c3cc(Cl)ccc3C)C2)c1` (configuration not stated), the cytotoxicity at 10 µM is -3.92%.
As for `O=C(NCc1ccoc1)Nc1cc(C(F)(F)F)c[nH]c1=O`, the cytotoxicity at 10 µM is -0.779%.
As to `Cc1ccc(OCc2nc(CNCC3CN(C)CCO3)cs2)cc1` (configuration not stated), the cytotoxicity at 10 µM is -23.5%.
Under `Cc1cc(C)n(CC2CN(Cc3nc(C)c(C)o3)CCO2)n1` (configuration not stated) stands 4.17%.
For the compound `O=C(CCN1CCc2c(ncn2C2CC2)C1)NC1CCCC1`, the cytotoxicity at 10 µM was -10.1%.
As to `Cc1ccc(C(CNC(=O)Nc2cn[nH]c2)N2CCOCC2)o1` (configuration not stated), the cytotoxicity at 10 µM is -24.8%.
On to `COc1ccnc(N2CCN(C(=O)Cc3ccsc3)CC2)n1`, for which the cytotoxicity at 10 µM is -3%.
For `COc1c(CNCC(O)c2cccc(F)c2)c(C)nn1C` (configuration not stated) the value was -6.41%; for `Cc1ccc2cccc(C(=O)N3CCN(c4cccnn4)CC3)c2n1`, 1.91%; for `Cc1ccc(CN(C)Cc2nc3c(cnn3C)c(=O)[nH]2)o1`, -0.972%.
As for `Cc1nn2cccnc2c1C(=O)N1CCCC(Nc2ccccc2)C1` (configuration not stated), the cytotoxicity at 10 µM was 5.82%.
Take `CNc1nc(C2CCCN2)nc2c1CCN(S(=O)(=O)C1CCCCC1)C2` (configuration not stated): the cytotoxicity at 10 µM was 9.17%.
In the case of `c1cnc(N2CCOCC3(CN(Cc4ccsc4)CCO3)C2)nc1` (configuration not stated), the cytotoxicity at 10 µM stood at 5.83%.
With `O=C(CC1CC1)N1CCN(Cc2ccncc2)c2ncccc2C1`, the cytotoxicity at 10 µM came to 10%.
For `CCOCC1CN(C(=O)Cc2ccccn2)Cc2cnn(C)c21` (configuration not stated) the value was 6.9%; for `CC(C)(CNCc1ccc(OCc2cscn2)cc1)C(N)=O`, -137%; for `CCOCC1CN(C(=O)c2ccncc2)Cc2nn(C)cc21` (configuration not stated), -5.82%.
As for `Cc1ccc(CN2C[C@@H]3CCN(Cc4ccncc4)C(=O)[C@H]3C2)s1`, the cytotoxicity at 10 µM is 4.53%.
As to `CN1Cc2[nH]nc(COCC3CC3)c2C1`, the cytotoxicity at 10 µM was 18%.
Turning to `Cc1ncsc1CN1CC[C@H]2OCC[C@@]2(C(=O)NC2CC2)C1`, the cytotoxicity at 10 µM amounted to 2.75%.
`c1c(CN2CCCCC2)nc2n1CCNC2`: the cytotoxicity at 10 µM is 3.91%.
Under `O=C1CCC2(CCC(NC(=O)NCc3ccccc3)CC2)N1` (configuration not stated) stands -0.0957%.
